Source: ChEMBL document CHEMBL4680084, “New β-Lactam Derivatives Modulate Cell Adhesion and Signaling Mediated by RGD-Binding and Leukocyte Integrins” (J Med Chem, 2016)
pEC50, pIC50: −log10 of the molar value. Activity calls are given as the source filed them. The rule behind the calls is not given here.

Assays:
Integrin alpha-5/beta-1 [1] = molecular target: T1, Integrin alpha-5/beta-1 (Homo sapiens, UniProt P05556+P08648); test: Inhibition of fibronectin binding to alpha5beta1 isolated from human K562 cells incubated for 1 hr by […] competitive solid-phase binding assay; format: tissue-based
Outline: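 Plates coated overnight at 4 °C in carbonate buffer pH 9.6 with fibronectin 0.5 µg/mL (αvβ3, αvβ6, α5β1), fibrinogen 10 µg/mL (αIIbβ3, αvβ5) or ICAM-1 (αLβ2). Blocked 1 h in buffer containing Ca/Mg/Mn 1 mM each and 1% BSA. Purified integrin (3–10 µg/mL) incubated with compound (10⁻⁴–10⁻¹⁰ M) 1 h at room temperature. Bound integrin detected with primary antibody then AlexaFluor488 secondary, Ex485/Em535. Duplicate, at least three repeats.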

Integrin alpha-V/beta-5 [2] = molecular target: T2, Integrin alpha-V/beta-5 (Homo sapiens, UniProt P06756+P18084); test: Agonist activity at alphaVbeta5 in human MCF7 cells assessed as increase in cell adhesion to fibrinogen pre-incubated for 30 mins before fibrinogen and further incubated for 1 hr by nitrophenyl-N-acetyl-beta-D-glucosaminide substrate based chromogenic assay
Outline: (§1)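 Compound or methanol vehicle pre-incubated with cells for 30 min at room temperature. Cells then plated on wells coated overnight at 4 °C with fibronectin 10 µg/mL (SK-MEL-24, K562, HT-29) or fibrinogen 10 µg/mL (MCF7, HEL). Seeding was 50,000 cells/well, or 100000 for HEL. Adhesion ran 1 h at room temperature. Wells washed with 1% BSA/PBS. Adherent cells read by hexosaminidase substrate, absorbance 405 nm. Quadruplicate, at least three repeats.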

Integrin alpha-V/beta-6 [3] = molecular target: T3, Integrin alpha-V/beta-6 (Homo sapiens, UniProt P06756+P18564); test: Antagonist activity at alphaVbeta6 in human HT-29 cells assessed as reduction in cell adhesion to fibronectin pre-incubated for 30 mins before fibronectin and further incubated for 1 hr by nitrophenyl-N-acetyl-beta-D-glucosaminide substrate based chromogenic assay
Outline: (§2)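 Compound or methanol vehicle pre-incubated with cells for 30 min at room temperature. Cells then plated on wells coated overnight at 4 °C with fibronectin 10 µg/mL (SK-MEL-24, K562, HT-29) or fibrinogen 10 µg/mL (MCF7, HEL). Seeding was 50,000 cells/well, or 100000 for HEL. Adhesion ran 1 h at room temperature. Wells washed with 1% BSA/PBS. Quadruplicate, at least three repeats.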

Integrin alpha-V/beta-3 [4] = molecular target: T4, Integrin alpha-V/beta-3 (Homo sapiens, UniProt P05106+P06756); test: Inhibition of fibronectin binding to human recombinant alphaVbeta3 expressed in HEK293 cells incubated for 1 hr by […] competitive solid-phase binding assay; format: cell-based
Integrin alpha-V/beta-6 [5] = molecular target: T3, Integrin alpha-V/beta-6; test: Inhibition of fibronectin binding to alphaVbeta6 isolated form human HT-29 cells incubated for 1 hr by […] competitive solid-phase binding assay; format: tissue-based
[6] = molecular target: T5, Integrin alpha-L/beta-2 (LFA-1) (Homo sapiens, UniProt P05107+P20701); test: Agonist activity at alphaLbeta2 in human Jurkat E6.1 cells assessed as increase in cell adhesion to ICAM1 pre-incubated for 30 mins before ICAM1 and further incubated for 30 mins by […]; format: cell-based
Outline: (§3)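 Jurkat E6.1 cells labelled with CellTracker green CMFDA (12.5 µM, 30 min, 37 °C), washed, then pre-incubated 30 min at 37 °C with compound or methanol. Plated at 500,000/well on VCAM-1 (α4β1) or ICAM-1 (αLβ2) coated wells (5 µg/mL) for 30 min at 37 °C. Cells lysed in 0.5% Triton X-100; fluorescence read Ex485/Em535. Quadruplicate, at least three repeats.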

[7] = molecular target: T5, Integrin alpha-L/beta-2 (LFA-1); test: Antagonist activity at alphaLbeta2 in human Jurkat E6.1 cells assessed as reduction in cell adhesion to ICAM1 pre-incubated for 30 mins before ICAM1 and further incubated for 30 mins by […]; format: cell-based; outline: as §3
Integrin alpha-4/beta-1 [8] = molecular target: T6, Integrin alpha-4/beta-1 (Homo sapiens, UniProt P05556+P13612); test: Antagonist activity at alpha4beta1 in human Jurkat E6.1 cells assessed as reduction in exposure of HUTS-21 epitope measured by mAb binding; format: cell-based; conditions: filed as antagonist
Outline: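 Jurkat E6.1 cells at 10⁶/mL in 1% BSA/HBSS incubated 30 min at 37 °C with compound. PE-labelled HUTS-21 mAb then added for 45 min at room temperature. Cells washed, 10,000 analysed by flow cytometry. MFI corrected to isotype control set to 0. Four independent experiments in duplicate.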

Integrin alpha-4/beta-1 [9] = molecular target: T6, Integrin alpha-4/beta-1; test: Inhibition of fibronectin binding to […] isolated from human Jurkat E6.1 cells incubated for 1 hr by scintillation-proximity assay based competitive solid-phase binding assay; format: tissue-based
Integrin alpha-V/beta-5 [10] = molecular target: T2, Integrin alpha-V/beta-5; test: Antagonist activity at alphaVbeta5 in human MCF7 cells assessed as reduction in cell adhesion to fibrinogen pre-incubated for 30 mins before fibrinogen and further incubated for 1 hr by nitrophenyl-N-acetyl-beta-D-glucosaminide substrate based chromogenic assay; outline: as §2
Integrin alpha-V/beta-5 [11] = molecular target: T2, Integrin alpha-V/beta-5; test: Inhibition of fibrinogen binding to alphaVbeta5 isolated form human mCf7 cells incubated for 1 hr by […] competitive solid-phase binding assay
HEL = test: Toxicity in human HEL cells assessed as induction of cell necrosis and/or apoptosis incubated for 3 hrs by annexin V-PE and 7-AAD staining based by flow cytometry
Outline: (§4)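 After 3 h incubation, cells resuspended in complete medium and stained with annexin V-PE/7-AAD reagent for 20 min at room temperature in the dark. Flow cytometry sorted cells into viable, early apoptotic and late apoptotic/necrotic populations.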

[12] = molecular target: T7, Integrin alpha-IIb/beta-3 (Homo sapiens, UniProt P05106+P08514); test: Antagonist activity at alpha2bbeta3 in human HEL cells assessed as reduction in cell adhesion to fibrinogen pre-incubated for 30 mins before fibrinogen and further incubated for 1 hr by nitrophenyl-N-acetyl-beta-D-glucosaminide substrate based chromogenic assay; outline: as §2
Integrin alpha-5/beta-1 [13] = molecular target: T1, Integrin alpha-5/beta-1; test: Antagonist activity at alpha5beta1 in human K562 cells assessed as reduction in cell adhesion to fibronectin pre-incubated for 30 mins before fibronectin and further incubated for 1 hr by nitrophenyl-N-acetyl-beta-D-glucosaminide substrate based chromogenic assay; outline: as §1
K562 = test: Toxicity in human K562 cells assessed as induction of cell necrosis and/or apoptosis incubated for 3 hrs by annexin V-PE and 7-AAD staining based by flow cytometry; conditions: k562, 3 h; outline: as §4
Integrin alpha-V/beta-3 [14] = molecular target: T4, Integrin alpha-V/beta-3; test: Antagonist activity at alphaVbeta3 in human SK-MEL-24 cells assessed as reduction in cell adhesion to fibronectin pre-incubated for 30 mins before fibronectin and further incubated for 1 hr by nitrophenyl-N-acetyl-beta-D-glucosaminide substrate based chromogenic assay; outline: as §2
MCF7 = test: Toxicity in human MCF7 cells assessed as induction of cell necrosis and/or apoptosis incubated for 3 hrs by annexin V-PE and 7-AAD staining based by flow cytometry; conditions: mcf7, 3 h; outline: as §4
Integrin alpha-4/beta-1 [15] = molecular target: T6, Integrin alpha-4/beta-1; test: Antagonist activity at alpha4beta1 in human Jurkat E6.1 cells assessed as reduction in VCAM-1 induced ERK1/2 phosphorylation at 1 to 100 pM by Western blot analysis; format: cell-based; conditions: filed as antagonist, dose 1-100 pM
Integrin alpha-V/beta-6 [16] = molecular target: T3, Integrin alpha-V/beta-6; test: Agonist activity at alphaVbeta6 in human HT-29 cells assessed as increase in cell adhesion to fibronectin pre-incubated for 30 mins before fibronectin and further incubated for 1 hr by nitrophenyl-N-acetyl-beta-D-glucosaminide substrate based chromogenic assay; outline: as §1
Integrin alpha-4/beta-1 [17] = molecular target: T6, Integrin alpha-4/beta-1; test: Antagonist activity at alpha4beta1 in human Jurkat E6.1 cells assessed as reduction in VCAM-1 induced ERK1/2 phosphorylation at 1 to 100 nM by Western blot analysis; format: cell-based; conditions: filed as antagonist, dose 1-100 nM
SK-MEL-24 = test: Toxicity in human SK-MEL-24 cells assessed as induction of cell necrosis and/or apoptosis incubated for 3 hrs by annexin V-PE and 7-AAD staining based by flow cytometry; conditions: sk-mel-24, 3 h; outline: as §4
HT-29 = test: Toxicity in human HT-29 cells assessed as induction of cell necrosis and/or apoptosis incubated for 3 hrs by annexin V-PE and 7-AAD staining based by flow cytometry; conditions: ht-29, 3 h; outline: as §4
Integrin alpha-5/beta-1 [18] = molecular target: T1, Integrin alpha-5/beta-1; test: Antagonist activity at alpha5beta1 in human K562 cells assessed as assessed as reduction in ERK1/2 phosphorylation at 1 to 100 nM by Western blot analysis; format: cell-based; conditions: filed as antagonist, dose 1-100 nM
Integrin alpha-4/beta-1 [19] = molecular target: T6, Integrin alpha-4/beta-1; test: Antagonist activity at alpha4beta1 in human Jurkat E6.1 cells assessed as reduction in cell adhesion to VCAM1 pre-incubated for 30 mins before VCAM1 and further incubated for 30 mins by […]; format: cell-based
[20] = molecular target: T7, Integrin alpha-IIb/beta-3; test: Agonist activity at alpha2bbeta3 in human HEL cells assessed as increase in cell adhesion to fibrinogen pre-incubated for 30 mins before fibrinogen and further incubated for 1 hr by nitrophenyl-N-acetyl-beta-D-glucosaminide substrate based chromogenic assay; outline: as §2
Integrin alpha-4/beta-1 [21] = molecular target: T6, Integrin alpha-4/beta-1; test: Agonist activity at alpha4beta1 in human Jurkat E6.1 cells assessed as increase in cell adhesion to VCAM1 pre-incubated for 30 mins before VCAM1 and further incubated for 30 mins by […]; format: cell-based; outline: as §3
Integrin alpha-V/beta-3 [22] = molecular target: T4, Integrin alpha-V/beta-3; test: Agonist activity at alphaVbeta3 in human SK-MEL-24 cells assessed as increase in cell adhesion to fibronectin at 10 ug/ml pre-incubated for 30 mins and further incubated for 1 hr in presence of in presence of integrin antagonist c(-RGDfV) by nitrophenyl-N-acetyl-beta-D-glucosaminide substrate based chromogenic assay; conditions: dose 10.0 µg/ml, time 90.0 min
Integrin alpha-V/beta-3 [23] = molecular target: T4, Integrin alpha-V/beta-3; test: Agonist activity at alphaVbeta3 in human SK-MEL-24 cells assessed as increase in cell adhesion to fibronectin at 2 to 10 ug/ml pre-incubated for 30 mins and further incubated for 1 hr by nitrophenyl-N-acetyl-beta-D-glucosaminide substrate based chromogenic assay; conditions: filed as agonist, dose 2-10 µg/ml, time 90.0 min
[24] = molecular target: T7, Integrin alpha-IIb/beta-3; test: Inhibition of fibrinogen binding to alpha2bbeta3 isolated from human HEL cells incubated for 1 hr by […] competitive solid-phase binding assay
Integrin alpha-V/beta-3 [25] = molecular target: T4, Integrin alpha-V/beta-3; test: Agonist activity at human alphaVbeta3 expressed in HEK293 cells assessed as increase in ERK1/2 phosphorylation by Western blot analysis; format: cell-based; conditions: filed as agonist
Integrin alpha-V/beta-3 [26] = molecular target: T4, Integrin alpha-V/beta-3; test: Agonist activity at alphaVbeta3 in human SK-MEL-24 cells assessed as increase in cell adhesion to fibronectin at 10 ug/ml pre-incubated for 30 mins and further incubated for 1 hr in presence of neutralizing antibody against the alphaV integrin subunit by nitrophenyl-N-acetyl-beta-D-glucosaminide substrate based chromogenic assay; conditions: dose 10.0 µg/ml, time 90.0 min

| SMILES | pIC50 (Integrin alpha-5/beta-1 [1]) | pEC50 (Integrin alpha-V/beta-5 [2]) | pIC50 (Integrin alpha-V/beta-6 [3]) | pIC50 (Integrin alpha-V/beta-3 [4]) | pIC50 (Integrin alpha-V/beta-6 [5]) | pEC50 [6] | pIC50 [7] | pIC50 (Integrin alpha-4/beta-1 [9]) | pIC50 (Integrin alpha-V/beta-5 [11]) | Activity (HEL) | pIC50 [12] | Activity (K562) | Activity (MCF7) | pEC50 (Integrin alpha-V/beta-6 [16]) | Activity (SK-MEL-24) | Activity (HT-29) | pIC50 (Integrin alpha-4/beta-1 [19]) | pEC50 [20] | other results |
| --- | --- | --- | --- | --- | --- | --- | --- | --- | --- | --- | --- | --- | --- | --- | --- | --- | --- | --- | --- |
| Cc1ccccc1NC(=O)N1C(=O)C[C@H]1C(=O)O | 6.94 | < 5.30 | < 5.30 | 6.55 | < 6.00 | < 5.30 | < 5.30 | 8.96 | < 6.00 | Non-Toxic | < 5.30 | Non-Toxic | Non-Toxic | < 5.30 | Non-Toxic | Non-Toxic | 8.86 | < 5.30 | Activity (Integrin alpha-4/beta-1 [8]): Dose-dependent effect; pIC50 (Integrin alpha-V/beta-5 [10]): < 5.30; pIC50 (Integrin alpha-5/beta-1 [13]): 6.80; pIC50 (Integrin alpha-V/beta-3 [14]): 6.45; Activity (Integrin alpha-4/beta-1 [15]): Dose-dependent effect; Activity (Integrin alpha-4/beta-1 [17]): Active; Activity (Integrin alpha-5/beta-1 [18]): Dose-dependent effect |
| NCc1ccc(NC(=O)N2C(=O)CC2CC(=O)NCC(=O)O)cc1.O=C(O)C(F)(F)F (centres undefined) | < 6.00 | 6.30 | < 5.30 | 8.92 | < 6.00 | < 5.30 | < 5.30 | < 6.00 | 6.98 | Non-Toxic | < 5.30 | Non-Toxic | Non-Toxic | < 5.30 | Non-Toxic | Non-Toxic | < 5.30 | < 5.30 | pEC50 (Integrin alpha-4/beta-1 [21]): < 5.30; Activity (Integrin alpha-V/beta-3 [22]): inactive; Activity (Integrin alpha-V/beta-3 [23]): Dose-dependent effect; pIC50 [24]: < 6.00; Activity (Integrin alpha-V/beta-3 [25]): Dose-dependent effect; Activity (Integrin alpha-V/beta-3 [26]): inactive |
